How the values were obtained:
[1] = biological target: Cyclin-dependent kinase 16 (Homo sapiens) (UniProt Q00536); assay: Inhibition of PCTAIRE1 Lys1 labeling site in human A-375 cells at 5 uM by KiNativ Profiling analysis relative to control; type: cell-based
[2] = biological target: T1, Serine/threonine-protein kinase NLK (Homo sapiens) (UniProt Q9UBE8); assay: Inhibition of NLK Lys2 labeling site in human A-375 cells at 0.05 uM by KiNativ Profiling analysis relative to control; type: cell-based
T1 sequence (whole entry): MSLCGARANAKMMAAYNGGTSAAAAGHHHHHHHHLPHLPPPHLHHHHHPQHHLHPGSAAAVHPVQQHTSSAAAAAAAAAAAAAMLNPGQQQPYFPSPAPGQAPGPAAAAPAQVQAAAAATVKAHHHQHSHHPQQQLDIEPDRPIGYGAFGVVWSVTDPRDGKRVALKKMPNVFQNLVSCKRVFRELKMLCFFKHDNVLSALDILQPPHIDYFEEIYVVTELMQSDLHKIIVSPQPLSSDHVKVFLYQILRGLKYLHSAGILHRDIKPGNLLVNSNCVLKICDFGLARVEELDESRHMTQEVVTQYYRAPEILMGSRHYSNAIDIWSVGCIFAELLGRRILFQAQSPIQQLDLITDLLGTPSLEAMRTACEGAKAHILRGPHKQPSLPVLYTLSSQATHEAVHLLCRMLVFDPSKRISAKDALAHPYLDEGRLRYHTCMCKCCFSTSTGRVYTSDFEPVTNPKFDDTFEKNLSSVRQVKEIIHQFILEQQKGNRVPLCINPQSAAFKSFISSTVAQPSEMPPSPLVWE

[3] = biological target: Serine/threonine-protein kinase WNK2 (Homo sapiens) (UniProt Q9Y3S1); assay: Inhibition of Wnk2 Lys2 labeling site in human A-375 cells at 5 uM by KiNativ Profiling analysis relative to control; type: cell-based
[4] = biological target: Mitogen-activated protein kinase 14 (Homo sapiens, UniProt Q16539); assay: Inhibition of p38 alpha in human A-375 cells at 0.5 uM by KiNativ Profiling analysis relative to control; type: cell-based
[5] = biological target: Tyrosine-protein kinase ABL2 (Homo sapiens, UniProt P42684); assay: Inhibition of ARG Lys1 labeling site in human A-375 cells at 5 uM by KiNativ Profiling analysis relative to control; type: cell-based
In short: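 Intact A375 melanoma cells were treated with compound at 5 or 0.5 μM, then lysed. Lysate kinases were labeled with a lysine-reactive ATP or ADP-biotin probe (KiNativ). Inhibition is read as protection of each kinase labeling site from probe labeling.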

[6] = biological target: Serine/threonine-protein kinase WNK2 (Homo sapiens) (UniProt Q9Y3S1); assay: Inhibition of Wnk2 ACT labeling site in human A-375 cells at 0.05 uM by KiNativ Profiling analysis relative to control; type: cell-based
[7] = biological target: Serine/threonine-protein kinase VRK2 (Homo sapiens) (UniProt Q86Y07); assay: Inhibition of VRK2 Lys2 labeling site in human A-375 cells at 5 uM by KiNativ Profiling analysis relative to control; type: cell-based
[8] = biological target: Aurora kinase B (Homo sapiens) (UniProt Q96GD4); assay: Inhibition of AurB ATP Loop labeling site in human A-375 cells at 0.5 uM by KiNativ Profiling analysis relative to control; type: cell-based
In short: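 Live A375 melanoma cells were treated with compound at 5 or 0.5 μM, then lysed. The lysates were labeled with a lysine-reactive ATP or ADP-biotin probe. Kinase protection from probe labeling was measured by KiNativ.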

[9] = biological target: Serine/threonine-protein kinase 10 (Homo sapiens) (UniProt O94804); assay: Inhibition of LOK Lys1 labeling site harbouring NKETGALAAAKVIETK in human A-375 cells at 0.5 uM by KiNativ Profiling analysis relative to control; type: cell-based
[10] = biological target: Mitogen-activated protein kinase kinase kinase 1 (Homo sapiens) (UniProt Q13233); assay: Inhibition of MAP3K1 Lys2 labeling site in human A-375 cells at 0.05 uM by KiNativ Profiling analysis relative to control; type: cell-based
[11] = biological target: Calcium/calmodulin-dependent protein kinase type II subunit delta (Homo sapiens) (UniProt Q13557); assay: Inhibition of CaMK2d Lys1 labeling site in human A-375 cells at 0.5 uM by KiNativ Profiling analysis relative to control; type: cell-based
In short: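 Live A375 melanoma cells were treated with compound at 5 or 0.5 μM. The cells were then lysed, and the lysates were labeled with a lysine-reactive ATP or ADP-biotin acyl probe (KiNativ). Inhibition is the compound's protection of each kinase labeling-site peptide from probe labeling, relative to untreated control.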

[12] = biological target: Tyrosine-protein kinase Fer (Homo sapiens, UniProt P16591); assay: Inhibition of FER Lys1 labeling site in human A-375 cells at 5 uM by KiNativ Profiling analysis relative to control; type: cell-based
[13] = biological target: T2, Mitogen-activated protein kinase kinase kinase kinase 2 (Homo sapiens) (UniProt Q12851); assay: Inhibition of MAP4K2 Lys1 labeling site in human Huh-7 cell lysate at 1 uM by KiNativ Profiling analysis relative to control; type: subcellular
T2 sequence (whole entry): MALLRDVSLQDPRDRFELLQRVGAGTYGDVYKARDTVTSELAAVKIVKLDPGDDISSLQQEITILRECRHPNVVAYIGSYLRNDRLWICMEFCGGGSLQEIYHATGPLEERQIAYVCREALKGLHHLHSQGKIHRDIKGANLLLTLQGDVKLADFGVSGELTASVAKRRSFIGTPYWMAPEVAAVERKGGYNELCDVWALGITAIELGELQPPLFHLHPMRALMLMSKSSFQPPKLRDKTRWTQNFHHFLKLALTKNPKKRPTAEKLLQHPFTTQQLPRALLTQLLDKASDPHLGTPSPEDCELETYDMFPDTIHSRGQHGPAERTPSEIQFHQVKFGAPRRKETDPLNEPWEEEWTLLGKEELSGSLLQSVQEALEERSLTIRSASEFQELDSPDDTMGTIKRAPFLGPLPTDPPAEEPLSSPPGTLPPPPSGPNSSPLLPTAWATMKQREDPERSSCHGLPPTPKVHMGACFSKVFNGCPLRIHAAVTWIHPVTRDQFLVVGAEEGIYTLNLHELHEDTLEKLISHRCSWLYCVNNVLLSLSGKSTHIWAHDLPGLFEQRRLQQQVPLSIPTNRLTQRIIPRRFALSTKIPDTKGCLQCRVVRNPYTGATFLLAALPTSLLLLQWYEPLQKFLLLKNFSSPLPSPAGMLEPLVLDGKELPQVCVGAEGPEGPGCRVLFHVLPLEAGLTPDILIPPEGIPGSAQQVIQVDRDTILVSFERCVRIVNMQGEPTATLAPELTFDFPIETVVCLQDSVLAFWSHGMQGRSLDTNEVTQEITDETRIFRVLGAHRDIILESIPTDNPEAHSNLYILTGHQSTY

[14] = biological target: Mitogen-activated protein kinase kinase kinase 20 (Homo sapiens, UniProt Q9NYL2); assay: Inhibition of ZAK Lys1 labeling site in human Huh-7 cell lysate at 1 uM by KiNativ Profiling analysis relative to control; type: subcellular

Serine/threonine-protein kinase WNK2 (Homo sapiens), sequence (Q9Y3S1 whole entry): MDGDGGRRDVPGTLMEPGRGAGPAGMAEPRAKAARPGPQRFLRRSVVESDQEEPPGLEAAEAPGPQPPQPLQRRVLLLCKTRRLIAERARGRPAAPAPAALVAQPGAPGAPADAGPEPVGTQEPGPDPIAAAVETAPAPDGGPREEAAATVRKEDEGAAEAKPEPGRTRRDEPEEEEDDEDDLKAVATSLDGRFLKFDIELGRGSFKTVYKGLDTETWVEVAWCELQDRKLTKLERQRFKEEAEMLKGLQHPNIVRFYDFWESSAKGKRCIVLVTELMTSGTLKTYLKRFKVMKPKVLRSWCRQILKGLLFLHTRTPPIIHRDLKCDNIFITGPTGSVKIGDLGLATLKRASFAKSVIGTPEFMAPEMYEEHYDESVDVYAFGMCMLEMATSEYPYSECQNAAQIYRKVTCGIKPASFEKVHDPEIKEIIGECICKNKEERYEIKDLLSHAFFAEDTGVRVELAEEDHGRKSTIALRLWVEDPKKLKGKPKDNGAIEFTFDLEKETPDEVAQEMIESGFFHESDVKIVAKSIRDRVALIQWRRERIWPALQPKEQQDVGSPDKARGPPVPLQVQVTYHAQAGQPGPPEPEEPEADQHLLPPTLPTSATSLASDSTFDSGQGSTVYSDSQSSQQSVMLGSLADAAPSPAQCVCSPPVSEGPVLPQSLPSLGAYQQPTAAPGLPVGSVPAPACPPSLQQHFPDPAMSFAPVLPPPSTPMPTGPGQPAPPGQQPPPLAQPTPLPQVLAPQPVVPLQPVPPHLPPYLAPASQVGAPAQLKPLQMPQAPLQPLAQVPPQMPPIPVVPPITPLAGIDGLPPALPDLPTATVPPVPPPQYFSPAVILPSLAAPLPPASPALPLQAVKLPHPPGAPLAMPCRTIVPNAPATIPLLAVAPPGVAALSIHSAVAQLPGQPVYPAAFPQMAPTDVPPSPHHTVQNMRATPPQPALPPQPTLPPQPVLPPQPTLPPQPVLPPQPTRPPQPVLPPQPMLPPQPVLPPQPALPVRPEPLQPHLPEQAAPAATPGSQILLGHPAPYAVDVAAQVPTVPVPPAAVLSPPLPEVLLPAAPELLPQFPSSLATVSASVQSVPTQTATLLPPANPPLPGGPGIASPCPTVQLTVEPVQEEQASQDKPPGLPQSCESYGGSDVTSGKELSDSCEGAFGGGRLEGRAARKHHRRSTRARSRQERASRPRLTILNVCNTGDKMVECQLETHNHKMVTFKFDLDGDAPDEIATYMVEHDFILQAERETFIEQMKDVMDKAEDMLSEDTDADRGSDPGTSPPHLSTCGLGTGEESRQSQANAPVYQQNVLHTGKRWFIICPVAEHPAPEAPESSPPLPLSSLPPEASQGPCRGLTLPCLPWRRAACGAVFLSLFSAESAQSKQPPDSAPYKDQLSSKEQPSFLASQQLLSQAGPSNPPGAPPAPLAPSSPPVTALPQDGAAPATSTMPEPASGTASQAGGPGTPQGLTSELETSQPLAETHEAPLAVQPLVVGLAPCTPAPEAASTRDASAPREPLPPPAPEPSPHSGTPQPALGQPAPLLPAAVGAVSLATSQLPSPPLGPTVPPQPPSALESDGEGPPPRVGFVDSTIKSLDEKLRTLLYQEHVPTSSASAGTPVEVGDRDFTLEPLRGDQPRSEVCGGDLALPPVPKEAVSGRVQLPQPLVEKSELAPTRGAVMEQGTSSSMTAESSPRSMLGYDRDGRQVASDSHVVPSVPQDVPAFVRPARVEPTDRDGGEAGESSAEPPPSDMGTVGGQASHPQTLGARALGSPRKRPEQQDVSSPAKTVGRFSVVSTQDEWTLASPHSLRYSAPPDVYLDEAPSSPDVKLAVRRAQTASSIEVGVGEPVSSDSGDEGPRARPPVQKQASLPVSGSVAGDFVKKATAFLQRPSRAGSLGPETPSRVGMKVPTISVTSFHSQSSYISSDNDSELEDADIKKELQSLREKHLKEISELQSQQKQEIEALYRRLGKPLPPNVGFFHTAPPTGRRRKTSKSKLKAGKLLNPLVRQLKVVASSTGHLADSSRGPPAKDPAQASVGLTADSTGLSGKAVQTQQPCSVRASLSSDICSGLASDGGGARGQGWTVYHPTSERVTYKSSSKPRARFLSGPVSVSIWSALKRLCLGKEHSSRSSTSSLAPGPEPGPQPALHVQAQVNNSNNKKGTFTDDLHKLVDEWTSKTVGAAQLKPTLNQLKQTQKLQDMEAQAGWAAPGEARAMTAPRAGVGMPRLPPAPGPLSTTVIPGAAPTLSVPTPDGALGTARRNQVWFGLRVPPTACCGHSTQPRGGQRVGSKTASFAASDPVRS
Tyrosine-protein kinase Fer, sequence (P16591 whole entry, looked up): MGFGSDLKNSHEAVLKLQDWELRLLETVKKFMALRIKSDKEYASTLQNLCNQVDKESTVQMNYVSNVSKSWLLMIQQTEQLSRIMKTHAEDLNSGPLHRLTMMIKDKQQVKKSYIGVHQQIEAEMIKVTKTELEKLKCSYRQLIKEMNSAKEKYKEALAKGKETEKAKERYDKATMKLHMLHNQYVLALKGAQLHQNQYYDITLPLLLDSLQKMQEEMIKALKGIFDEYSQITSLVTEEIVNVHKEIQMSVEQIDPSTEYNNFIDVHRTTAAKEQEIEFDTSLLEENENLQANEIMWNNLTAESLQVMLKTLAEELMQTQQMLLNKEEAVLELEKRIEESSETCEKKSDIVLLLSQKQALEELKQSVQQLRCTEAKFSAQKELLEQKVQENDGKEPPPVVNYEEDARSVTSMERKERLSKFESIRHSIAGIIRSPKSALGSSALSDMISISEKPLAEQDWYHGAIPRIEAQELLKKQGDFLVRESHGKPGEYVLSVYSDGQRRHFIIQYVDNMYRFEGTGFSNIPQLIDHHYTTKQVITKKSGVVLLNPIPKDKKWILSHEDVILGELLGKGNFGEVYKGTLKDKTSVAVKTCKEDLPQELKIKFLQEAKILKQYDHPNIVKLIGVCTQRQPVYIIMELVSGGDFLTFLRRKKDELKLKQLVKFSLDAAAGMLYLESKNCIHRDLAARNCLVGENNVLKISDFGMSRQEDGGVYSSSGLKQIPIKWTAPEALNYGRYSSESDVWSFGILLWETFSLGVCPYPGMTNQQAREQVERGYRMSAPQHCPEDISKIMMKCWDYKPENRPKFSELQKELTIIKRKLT
Tyrosine-protein kinase ABL2, sequence (P42684 whole entry): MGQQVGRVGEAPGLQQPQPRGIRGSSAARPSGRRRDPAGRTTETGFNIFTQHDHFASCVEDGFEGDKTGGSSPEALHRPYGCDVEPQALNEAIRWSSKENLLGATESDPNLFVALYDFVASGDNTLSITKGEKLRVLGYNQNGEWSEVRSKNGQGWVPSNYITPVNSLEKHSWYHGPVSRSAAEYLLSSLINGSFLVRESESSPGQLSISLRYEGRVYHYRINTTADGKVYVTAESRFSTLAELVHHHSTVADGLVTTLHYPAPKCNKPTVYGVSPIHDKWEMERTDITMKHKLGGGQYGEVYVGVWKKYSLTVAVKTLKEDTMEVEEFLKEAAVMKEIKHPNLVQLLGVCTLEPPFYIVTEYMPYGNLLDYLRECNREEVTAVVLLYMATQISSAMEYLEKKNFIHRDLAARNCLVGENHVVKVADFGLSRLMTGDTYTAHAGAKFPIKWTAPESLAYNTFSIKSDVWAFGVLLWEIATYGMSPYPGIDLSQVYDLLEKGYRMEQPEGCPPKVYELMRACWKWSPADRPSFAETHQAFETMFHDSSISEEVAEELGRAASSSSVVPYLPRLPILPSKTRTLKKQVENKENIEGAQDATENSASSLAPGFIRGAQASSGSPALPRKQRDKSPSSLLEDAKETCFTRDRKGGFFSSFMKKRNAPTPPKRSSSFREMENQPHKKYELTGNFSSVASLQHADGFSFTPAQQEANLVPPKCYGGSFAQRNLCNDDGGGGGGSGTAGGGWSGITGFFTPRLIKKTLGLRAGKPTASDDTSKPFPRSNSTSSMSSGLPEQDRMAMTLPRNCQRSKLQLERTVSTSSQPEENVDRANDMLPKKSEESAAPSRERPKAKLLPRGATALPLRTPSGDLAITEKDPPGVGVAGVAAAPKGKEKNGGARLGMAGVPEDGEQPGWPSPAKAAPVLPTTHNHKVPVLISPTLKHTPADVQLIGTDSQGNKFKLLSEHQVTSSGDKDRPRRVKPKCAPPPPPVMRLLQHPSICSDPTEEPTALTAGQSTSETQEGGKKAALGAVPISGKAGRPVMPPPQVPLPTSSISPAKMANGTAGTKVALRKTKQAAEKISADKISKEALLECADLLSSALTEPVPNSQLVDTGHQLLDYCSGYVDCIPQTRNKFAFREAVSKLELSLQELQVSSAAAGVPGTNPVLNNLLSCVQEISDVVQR
Serine/threonine-protein kinase VRK2 (Homo sapiens), sequence (Q86Y07 whole entry): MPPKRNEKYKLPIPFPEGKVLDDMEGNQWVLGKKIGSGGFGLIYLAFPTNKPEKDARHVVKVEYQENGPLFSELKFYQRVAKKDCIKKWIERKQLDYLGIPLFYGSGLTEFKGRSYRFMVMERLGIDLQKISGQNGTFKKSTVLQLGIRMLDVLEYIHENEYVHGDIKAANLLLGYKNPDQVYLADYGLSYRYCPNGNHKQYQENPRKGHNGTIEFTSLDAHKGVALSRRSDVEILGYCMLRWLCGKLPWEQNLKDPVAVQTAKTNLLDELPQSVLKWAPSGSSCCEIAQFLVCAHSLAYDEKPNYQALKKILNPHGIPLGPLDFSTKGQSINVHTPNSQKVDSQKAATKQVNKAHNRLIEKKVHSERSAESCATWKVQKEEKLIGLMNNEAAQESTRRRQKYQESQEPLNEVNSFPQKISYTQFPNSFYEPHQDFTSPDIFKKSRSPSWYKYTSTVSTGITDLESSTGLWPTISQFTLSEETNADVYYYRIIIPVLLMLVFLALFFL

Compound | inhibition [1] | inhibition [2] | inhibition [3] | inhibition [4] | inhibition [5] | inhibition [6] | inhibition [7] | inhibition [8] | inhibition [9] | inhibition [10] | inhibition [11] | inhibition [12] | inhibition [13] | inhibition [14]
CCN1CCN(Cc2ccc(NC(=O)c3ccc(C)c(/C=C/c4cnc5[nH]ccc5c4OC)c3)cc2C(F)(F)F)CC1 | 32.1% | 13.8% | 14.3% | 69.2% | > 90% | 10.1% | 21.5% | 30.2% | 61.8% | 23.1% | 26% | 80.3% |  | 
CCN1CCN(Cc2ccc(NC(=O)c3ccc(C)c(Oc4ccnc5[nH]ccc45)c3)cc2C(F)(F)F)CC1 | 72.6% | -5.6% | -5.5% | 51.9% | 86.8% | 10.3% | 12.7% | 31.2% | 74.7% | 16.8% | 8.7% | 98.1% |  | 
CNc1cc(Oc2cc(C(=O)Nc3cc(-n4cnc(C)c4)cc(C(F)(F)F)c3)ccc2C)ncn1 |  |  |  |  |  |  |  |  |  |  |  |  | 79.7% | 43.6%
CNc1cc(Oc2cc(C(=O)Nc3cc(N4CCN(C)CC4)cc(C(F)(F)F)c3)ccc2C)ncn1 |  |  |  |  |  |  |  |  |  |  |  |  | 85.3% | 31.8%

— ChEMBL document CHEMBL5696442, “Discovery of type II inhibitors of TGFβ-activated kinase 1 (TAK1) and mitogen-activated protein kinase kinase kinase kinase 2 (MAP4K2)” (J Med Chem, 2015)
